{"source": "paper PMC10150180", "about": "(Acta Pharmaceutica Sinica. B, 2023)", "key": {"[1]": {"test_system": "SLUG degradation in AEC2s", "test": "SLUG degradation in AEC2s with cycloheximide plus 3MA or MG132", "assay_type": "cell-based, mouse", "settings": "CHX 10 μg/mL with 3 MA 5 mmol/L or MG132 10 μmol/L"}, "AEC2s": {"test_system": "AEC2s", "assay_type": "cell-based, mouse", "settings": "3D Matrigel co-culture with MLg2908 cells, Day 14, n = 3", "outline": "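Mouse AEC2s were sorted as DAPI-negative, lineage-negative, EpCAM-positive cells from lineage-depleted lung cells. 5 × 10^3 cells were embedded in Matrigel/DMEM (1:1) with 2 × 10^5 MLg2908 cells in Transwell inserts. Lower-chamber DMEM contained ITS, 10% FBS and antibiotics, changed daily. On Day 14, colonies above a size cutoff were counted by microscopy. CFE = colonies / input AEC2s.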"}, "mBLM-challenged mice": {"test_system": "mBLM-challenged mice", "test": "MX69", "assay_type": "in vivo, mouse", "settings": "n = 5", "outline": "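Mice under avertin anaesthesia (400 mg/kg i.p.) received intratracheal bleomycin, 1 U/kg in LPS-free PBS, six times at 14-day intervals. The MDM2 inhibitor was given at 100 mg/kg/day i.p. for 3 days after every challenge and for 3 days before sacrifice. Read-outs: Slug immunoblot in sorted AEC2s (GAPDH loading control), right-lung hydroxyproline, Masson staining, and AEC2 colony-forming efficiency.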"}, "[2]": {"target": "TRIB3 (immobilized on CM5 sensor chips) (UniProt Q96RU7)", "sequence (Q96RU7 whole entry)": "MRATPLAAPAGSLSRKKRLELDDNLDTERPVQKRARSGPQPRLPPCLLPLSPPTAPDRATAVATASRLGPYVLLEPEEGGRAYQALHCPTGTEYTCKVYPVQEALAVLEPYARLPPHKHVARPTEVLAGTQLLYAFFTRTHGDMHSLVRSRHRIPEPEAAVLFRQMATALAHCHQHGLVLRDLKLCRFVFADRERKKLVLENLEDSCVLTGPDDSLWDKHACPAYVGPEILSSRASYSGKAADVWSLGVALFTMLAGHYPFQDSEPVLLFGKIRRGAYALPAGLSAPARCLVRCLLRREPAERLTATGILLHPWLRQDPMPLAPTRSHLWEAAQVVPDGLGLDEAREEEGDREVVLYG", "test": "SPR"}}, "note": "Peptide text beside a SMILES is read from it. * marks the point of attachment. Cbz = O=C(OCc1ccccc1)*"}
{"compound": "CC(C)C[C@@H](C=O)NC(=O)[C@H](CC(C)C)NC(=O)[C@H](CC(C)C)NC(=O)OCc1ccccc1", "note": "[MG132] (Cbz-Leu-Leu-Leu-aldehyde)", "values": [{"measurement": "SLUG degradation", "setting": "[1]", "result": "suppressed"}]}
{"compound": "C[S+]([O-])c1ccc(-c2nc(-c3ccncc3)c(-c3ccc(F)cc3)[nH]2)cc1", "note": "(stereo not shown) [SB203580]", "values": [{"measurement": "CFE of AEC2s", "setting": "AEC2s", "result": "decreased"}]}
{"compound": "Cc1ccc(NS(=O)(=O)c2ccc3c(c2)C2C=CCC2C(c2ccc(C(=O)O)cc2)N3)cc1C", "note": "(stereo not shown) [MX69]", "values": [{"measurement": "level of Slug in AEC2s", "setting": "mBLM-challenged mice; AEC2s isolated from fibrotic mice but not control mice, immunoblot", "result": "increased"}, {"measurement": "protein level of MDM2 in AEC2s", "setting": "mBLM-challenged mice; AEC2s isolated from fibrotic mice, immunoblot", "result": "decreased"}, {"measurement": "capacity of AEC2s mediated LAR (colony-forming efficiency)", "setting": "mBLM-challenged mice; AEC2s sorted from MX69 treated mBLM mice", "result": "further declined"}]}
{"compound": "Oc1c2ccccc2c2c3c(cccc13)N=N2", "note": "[SP600125]", "values": [{"measurement": "CFE of AEC2s", "setting": "AEC2s", "result": "decreased"}]}
{"compound": "MR2 (from UniProt Q00987 460-470) (peptide)", "values": [{"measurement": "Kd", "setting": "[2]", "result": 46, "unit": "nM"}]}
